{"source": "ChEMBL document CHEMBL4414557", "about": "“Labdanes, Withanolides, and Other Constituents from Physalis nicandroides” (J Nat Prod, 2019)", "key": {"[1]": {"biological_target": "Acetylcholinesterase (Electrophorus electricus) (UniProt O42275)", "sequence (O42275 24-633 limits assumed)": "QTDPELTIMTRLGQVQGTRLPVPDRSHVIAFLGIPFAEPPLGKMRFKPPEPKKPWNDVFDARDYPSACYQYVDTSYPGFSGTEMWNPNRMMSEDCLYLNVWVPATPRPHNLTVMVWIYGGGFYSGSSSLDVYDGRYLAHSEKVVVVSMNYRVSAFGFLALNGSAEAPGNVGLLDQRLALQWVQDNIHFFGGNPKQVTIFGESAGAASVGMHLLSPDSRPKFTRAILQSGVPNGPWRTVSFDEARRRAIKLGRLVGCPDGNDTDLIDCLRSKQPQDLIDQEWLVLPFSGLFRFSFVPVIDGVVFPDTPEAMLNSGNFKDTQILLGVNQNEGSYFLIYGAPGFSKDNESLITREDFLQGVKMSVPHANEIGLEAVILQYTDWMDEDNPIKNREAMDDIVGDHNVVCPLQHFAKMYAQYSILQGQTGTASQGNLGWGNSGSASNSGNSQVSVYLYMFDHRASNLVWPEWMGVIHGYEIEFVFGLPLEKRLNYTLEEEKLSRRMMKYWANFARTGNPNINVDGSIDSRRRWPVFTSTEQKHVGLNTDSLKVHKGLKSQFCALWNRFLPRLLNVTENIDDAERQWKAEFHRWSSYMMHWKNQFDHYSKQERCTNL", "assay": "Activation of Electrophorus electricus AChE at 100 uM using acetylthiocholine iodide as substrate preincubated for 30 mins followed by substrate addition and measured after 5 mins by Ellman's method relative to control"}, "Saccharomyces cerevisiae [2]": {"tested_on": "Saccharomyces cerevisiae", "assay": "Inhibition of yeast alpha-glucosidase type 1 at 100 uM using p-Nitrophenyl alpha-D-glucopyranoside as substrate preincubated for 10 mins followed by incubation with substrate for 15 mins and measured after 5 mins by microplate reader analysis", "procedure,_shortened": "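Sample in DMSO–H2O 1:1 added to PBS (67 mM, pH 6.8) with glutathione (3 mM in PBS) and enzyme (0.2 U mL−1 in PBS), preincubated 10 min at 37 °C. p-Nitrophenyl α-D-glucopyranoside (23.2 mM in PBS) then added, 15 min at 37 °C with agitation. Stopped with 1 M Na2CO3, read at 405 nm after 5 min. Percent inhibition versus negative control, triplicate. Quercetin positive control.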"}, "Saccharomyces cerevisiae [3]": {"tested_on": "Saccharomyces cerevisiae", "assay": "Activation of yeast alpha-glucosidase type 1 at 100 uM using p-Nitrophenyl alpha-D-glucopyranoside as substrate preincubated for 10 mins followed by incubation with substrate for 15 mins and measured after 5 mins by microplate reader analysis relative to control", "procedure,_shortened": "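Yeast α-glucosidase type I (25 μL, 0.2 U mL−1 in PBS) with glutathione (25 μL, 3 mM) in phosphate buffer (67 mM, pH 6.8). Samples were added in DMSO–H2O 1:1 and preincubated 10 min at 37 °C. Then p-nitrophenyl α-D-glucopyranoside (25 μL, 23.2 mM) was added, 15 min at 37 °C with agitation. Stopped with 1 M Na2CO3; A405 read. % vs negative control; triplicate, mean ± SD.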"}, "[4]": {"biological_target": "Acetylcholinesterase (Electrophorus electricus) (UniProt O42275)", "assay": "Inhibition of Electrophorus electricus AChE at 100 uM using acetylthiocholine iodide as substrate preincubated for 30 mins followed by substrate addition and measured after 5 mins by Ellman's method relative to control"}, "Acetylcholinesterase": {"biological_target": "Acetylcholinesterase (Electrophorus electricus, UniProt O42275)", "sequence (O42275 whole entry)": "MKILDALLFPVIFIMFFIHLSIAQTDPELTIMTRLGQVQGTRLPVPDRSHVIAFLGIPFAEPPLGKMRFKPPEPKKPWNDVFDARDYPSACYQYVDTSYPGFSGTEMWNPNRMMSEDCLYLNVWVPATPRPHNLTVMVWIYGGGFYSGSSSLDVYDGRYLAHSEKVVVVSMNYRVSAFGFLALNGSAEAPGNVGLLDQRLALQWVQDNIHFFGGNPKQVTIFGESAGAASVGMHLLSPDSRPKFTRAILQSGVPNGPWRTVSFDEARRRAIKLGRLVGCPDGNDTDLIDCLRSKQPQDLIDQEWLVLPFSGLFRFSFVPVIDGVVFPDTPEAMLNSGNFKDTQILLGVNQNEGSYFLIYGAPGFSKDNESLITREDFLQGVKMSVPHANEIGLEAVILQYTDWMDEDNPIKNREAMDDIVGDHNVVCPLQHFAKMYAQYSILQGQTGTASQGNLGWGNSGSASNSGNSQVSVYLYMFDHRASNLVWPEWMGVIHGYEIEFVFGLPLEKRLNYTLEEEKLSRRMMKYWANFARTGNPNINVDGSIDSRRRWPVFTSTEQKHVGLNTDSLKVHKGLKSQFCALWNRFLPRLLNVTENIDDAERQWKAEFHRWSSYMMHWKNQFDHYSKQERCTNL", "assay": "Inhibition of Electrophorus electricus AChE using acetylthiocholine iodide as substrate preincubated for 30 mins followed by substrate addition and measured after 5 mins by Ellman's method"}}, "note": "The source made the active and inactive calls. The calls are words filed in the database; no cut-off is given here.", "data": [{"molecule": "CC(=O)O[C@H]1C[C@H]([C@@](C)(O)[C@H]2CC(C)=C(C)C(=O)O2)[C@@]2(C)CC[C@H]3[C@@H](C[C@@H](O)[C@@]4(Cl)CC=CC(=O)[C@]34C)[C@@]12O", "values": [{"measurement": "Activity", "setting": "[1]", "result": "6.7 to 96", "unit": "%"}, {"measurement": "inhibition", "setting": "Saccharomyces cerevisiae [2]", "result": "Active"}]}, {"molecule": "CC(=O)O[C@H]1C[C@H]([C@@](C)(O)[C@H]2CC(C)=C(C)C(=O)O2)[C@@]2(C)CC[C@H]3[C@@H](C[C@H]4O[C@]45CC=CC(=O)[C@]35C)[C@@]12O", "values": [{"measurement": "Activity", "setting": "[1]", "result": "6.7 to 96", "unit": "%"}, {"measurement": "inhibition", "setting": "Saccharomyces cerevisiae [2]", "result": "Active"}]}, {"molecule": "C=C1CC[C@H]2C(C)(C)CCC[C@]2(C)[C@H]1C[C@H](O[C@@H]1O[C@H](CO)[C@@H](O)[C@H](O)[C@H]1O)/C(C)=C/COC(=O)CC(C)C", "values": [{"measurement": "Activity", "setting": "[1]", "result": "6.7 to 96", "unit": "%"}, {"measurement": "Activity", "setting": "Saccharomyces cerevisiae [3]", "result": "1.1 to 29.4", "unit": "%"}]}, {"molecule": "C=C1CC[C@H]2C(C)(C)CCC[C@]2(C)[C@H]1C[C@H](O[C@@H]1O[C@H](COC(C)=O)[C@@H](OC(C)=O)[C@H](OC(C)=O)[C@H]1OC(C)=O)/C(C)=C/COC(=O)CC(C)C", "values": [{"measurement": "Activity", "setting": "[1]", "result": "6.7 to 96", "unit": "%"}, {"measurement": "inhibition", "setting": "Saccharomyces cerevisiae [2]", "result": "Active"}]}, {"molecule": "C=C(C)C(C)(O)CC[C@@H](C)[C@H]1CC[C@H]2[C@@H]3CC=C4C[C@@H](O)CC[C@]4(C)[C@H]3CC[C@]12C", "note": "(stereo partly drawn)", "values": [{"measurement": "inhibition", "setting": "[4]", "result": 24, "unit": "%"}, {"measurement": "inhibition", "setting": "Saccharomyces cerevisiae [2]", "result": "Active"}]}, {"molecule": "CC(=O)O[C@H]1C[C@H]([C@@](C)(O)[C@H]2CC(C)=C(C)C(=O)O2)[C@@]2(C)CC[C@H]3[C@@H](C[C@@H](OC(C)=O)[C@@]4(Cl)CC=CC(=O)[C@]34C)[C@@]12O", "values": [{"measurement": "Activity", "setting": "[1]", "result": "6.7 to 96", "unit": "%"}, {"measurement": "inhibition", "setting": "Saccharomyces cerevisiae [2]", "result": "Active"}]}, {"molecule": "C=C(CC[C@@H]1[C@@]2(C)CCCC(C)(C)[C@@H]2CC[C@@]1(C)O)[C@H](O)CO", "values": [{"measurement": "Activity", "setting": "[1]", "result": "6.7 to 96", "unit": "%"}, {"measurement": "Activity", "setting": "Saccharomyces cerevisiae [3]", "result": "1.1 to 29.4", "unit": "%"}]}, {"molecule": "C=C1CC[C@H]2C(C)(C)CCC[C@]2(C)[C@H]1C[C@@H](O)/C(C)=C/CO", "values": [{"measurement": "Activity", "setting": "[1]", "result": "6.7 to 96", "unit": "%"}, {"measurement": "Activity", "setting": "Saccharomyces cerevisiae [3]", "result": "1.1 to 29.4", "unit": "%"}]}, {"molecule": "C/C(=C\\CO)CC[C@@H]1[C@@]2(C)CCCC(C)(C)[C@@H]2CC[C@@]1(C)O", "values": [{"measurement": "Activity", "setting": "[1]", "result": "6.7 to 96", "unit": "%"}, {"measurement": "Activity", "setting": "Saccharomyces cerevisiae [3]", "result": "1.1 to 29.4", "unit": "%"}]}, {"molecule": "C=C1CC[C@H]2C(C)(C)CCC[C@]2(C)[C@H]1CC/C(=C/CO)CO", "values": [{"measurement": "inhibition", "setting": "[4]", "result": 33.9, "unit": "%"}, {"measurement": "inhibition", "setting": "Saccharomyces cerevisiae [2]", "result": "Active"}]}, {"molecule": "C=C1CC[C@H]2C(C)(C)CCC[C@]2(C)[C@H]1C[C@H](O)/C(C)=C/CO", "values": [{"measurement": "Activity", "setting": "[1]", "result": "6.7 to 96", "unit": "%"}, {"measurement": "Activity", "setting": "Saccharomyces cerevisiae [3]", "result": "1.1 to 29.4", "unit": "%"}]}, {"molecule": "C=C1CC[C@H]2C(C)(C)CCC[C@]2(C)[C@H]1Cc1occc1C", "values": [{"measurement": "inhibition", "setting": "[4]", "result": 57.5, "unit": "%"}, {"measurement": "Activity", "setting": "Saccharomyces cerevisiae [3]", "result": "1.1 to 29.4", "unit": "%"}, {"measurement": "IC50", "setting": "Acetylcholinesterase", "result": 64.4, "unit": "µM"}]}, {"molecule": "C=C(CC[C@@H]1[C@@]2(C)CCCC(C)(C)[C@@H]2CC[C@@]1(C)O)[C@@H](O)CO", "values": [{"measurement": "Activity", "setting": "[1]", "result": "6.7 to 96", "unit": "%"}, {"measurement": "Activity", "setting": "Saccharomyces cerevisiae [3]", "result": "1.1 to 29.4", "unit": "%"}]}, {"molecule": "C=C1CC[C@H]2C(C)(C)CCC[C@]2(C)[C@H]1C[C@H](O[C@@H]1O[C@H](CO)[C@@H](O)[C@H](O)[C@H]1O)/C(C)=C/CO", "values": [{"measurement": "Activity", "setting": "[1]", "result": "6.7 to 96", "unit": "%"}, {"measurement": "Activity", "setting": "Saccharomyces cerevisiae [3]", "result": "1.1 to 29.4", "unit": "%"}]}, {"molecule": "C=C1CC[C@H]2C(C)(C)CCC[C@]2(C)[C@H]1CC(=O)/C(C)=C/CO", "values": [{"measurement": "Activity", "setting": "[1]", "result": "6.7 to 96", "unit": "%"}, {"measurement": "Activity", "setting": "Saccharomyces cerevisiae [3]", "result": "1.1 to 29.4", "unit": "%"}]}, {"molecule": "CO[C@@H]1CC(=O)[C@]2(C)[C@H]3CC[C@]4(C)[C@@H]([C@@](C)(O)[C@H]5CC(C)=C(C)C(=O)O5)C[C@H](OC(C)=O)[C@]4(O)[C@@H]3C[C@H]3O[C@]32C1", "values": [{"measurement": "Activity", "setting": "[1]", "result": "6.7 to 96", "unit": "%"}, {"measurement": "inhibition", "setting": "Saccharomyces cerevisiae [2]", "result": "Active"}]}]}
